In the library only some 3% were active in any assay of this set; here they are far more common.
NSD2 inh = blocks human histone methyltransferase NSD2. NSD2 peptide methylation, AlphaScreen, 120 min. hit rate 0.54% among 310,000. O96028. inhibition, % at 12.5 µM; in the data active means inhibition above about 50%
CASP6 VEID inh = blocks human caspase-6 cleavage activity | P55212 | purified caspase-6, Z-VEID-R110 cleavage fluorescence | inhibition, % at 12.5 µM | hit rate 0.53% among 350,000;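 active means mean inhibition across replicates at least about 35%, with every replicate also reaching that limit, limit read from the data; inconclusive means only one of the two criteria met; inactive means neither criterion met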;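 further: 0% = median of neutral control wells and 100% = no fluorescence left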
Target sequence (P55212 24-179 limits assumed): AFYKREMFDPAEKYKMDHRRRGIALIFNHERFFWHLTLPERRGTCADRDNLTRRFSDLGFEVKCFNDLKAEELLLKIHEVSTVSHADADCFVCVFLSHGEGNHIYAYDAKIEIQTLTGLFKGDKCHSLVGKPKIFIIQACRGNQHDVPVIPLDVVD
Target sequence (P55212 194-293 limits assumed): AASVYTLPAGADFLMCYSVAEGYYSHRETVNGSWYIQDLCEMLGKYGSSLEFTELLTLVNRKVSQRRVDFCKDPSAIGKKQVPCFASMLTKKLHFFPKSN
Xi reactivation = activators of X-chromosome reactivation in mouse fibroblasts | XiGFP mouse fibroblasts, % GFP-positive cells imaging, 3 d; cells co-treated with 5-aza-dC sensitizer; scaled so ellipticine positive control = 100% | activation, % at 7.58 µM | hit rate 0.055% among 360,000 | AID 743238;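 active means mean normalized replicate activation at least 10% and every replicate at or above 10%; inconclusive means only one of the two criteria met; inactive means mean below 10% and not all replicates reach 10%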;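 further: 0% = median of on-plate neutral control wells and 100% = ellipticine 6 µM median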
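System: 68-5-11 XiGFP fibroblast line | Buffer or medium: DMEM containing 5-aza-dC | Compound: Single point | Times: Compounds 3 days, fix/stain 15 min at room temperature | Benchmarks: Positive control ellipticine, 6 µM final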
esBAF inh = SWI/SNF esBAF complex inhibition; mouse ES cells, Bmi1-luciferase knock-in reporter, 24 h; 100% = twice the neutral-well signal; reporter increase, % at 12.5 µM; hit rate 2% among 350,000; AID 602393; in the data active means activation above about 40%; inconclusive means no clear call, values can overlap the other calls;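 further: 0% = median of the plate's neutral control wells and 100% = double that signal; a rise in the Bmi1 reporter signal indicates esBAF inhibition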
Wnt act = activates Wnt/beta-catenin signaling in a reporter cell assay; hit rate 1.2% among 300,000; activation, % at 9.35 µM; activator, plate reader; in the data active means activation above about 30%, passing the limit was not always enough; inconclusive means no clear call, values can overlap the other calls;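 further: 0% = neutral control wells and 100% = positive control wells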
MITF TRPM1 HTS = activators of MITF-driven TRPM1 promoter activity in SK-MEL-5 cells; SK-MEL-5 TRPM1-promoter luciferase, 24 h; % of positive control, neutral wells = 0; activation, % at 12.5 µM; hit rate 0.75% among 300,000; AID 588334;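 active means mean activation of at least 80% with every replicate also reaching 80%; inconclusive means mean reaches 80% but some replicate falls short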;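 further: 0% = neutral control wells and 100% = parthenolide positive control wells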
Numbers without * were called inactive; ? = inconclusive; · = not tested or not shown.

SMILES | NSD2 inh | CASP6 VEID inh | Xi reactivation | esBAF inh | Wnt act | MITF TRPM1 HTS
CCc1cc2c(=O)c(-c3nc4ccccc4[nH]3)coc2cc1OC(=O)N1CCOCC1 | -0.1 | · | · | 68.2* | 13.0 | 16.8
CNc1oc(-c2ccc(OCc3ccccc3)cc2)nc1C#N | -1.7 | · | · | 68.9* | · | 75.5
COC(=O)C[C@@H]1CC[C@@H]2[C@@H](COc3ccc(NC(=O)c4ccc(F)c(F)c4)cc3C(=O)N2C)O1 | · | 1.2 | 0.4 | -3.2 | · | ·
O=S(=O)(c1ccc(Cl)cc1)N1CCN(Cc2ccc(O)c3ncccc23)CC1 | 1.5 | -2.6 | 6.3 | · | 35.7* | -64.2
Nc1ccc(C(=O)OCc2nc3c(ccc4ccccc43)[nH]2)cc1 | 16.4 | 1.3 | · | 78.8* | 13.0 | 45.1
CCNC(=O)[C@H]1[C@H](CO)[C@H]2Cn3c(ccc(C4=CCCC4)c3=O)[C@@H]1N2Cc1ccncc1 | · | 0.6 | 0.2 | -0.7 | · | ·
Cc1ccc(OCc2cc(C(=O)N(CCO)Cc3cccs3)no2)cc1C | -1.0 | 0.3 | 0.1 | 83.5* | 26.9 | 86.1*
CC(/C=C\c1ccccc1)=C/C(=O)O | 23.6 | 3.2 | -0.1 | · | 13.6 | 2.2
O=C(c1ccccc1)N1CC(=O)N2[C@@H](CO)[C@H](c3ccc(/C=C/c4ccccc4)cc3)[C@@H]2C1 | · | · | 0.2 | · | · | ·
COc1cccc(-c2ccc3c(c2)[C@H]2[C@H](CCN2S(=O)(=O)c2ccccc2OC)[C@@H](CO)N3)c1 | · | -0.3 | 0.2 | -1.2 | · | ·
Cc1ccc2nc(C)/c(=N\O)c(C)nc2c1 | 2.7 | · | · | 54.9* | · | 24.0
Cc1nc2ccc(-c3nc4cc(N)ccc4o3)cc2[nH]1 | -1.2 | · | · | -45.8 | 33.3* | -5.4
CN(CC1CCOCC1)C(=O)c1ccc2nc(Cc3cccc(Cl)c3)oc2c1 | -0.5 | 0.3 | 0.0 | · | 2.5 | -6.5
CC(=O)Nc1ccc(C(=O)COC(=O)C2CCCCC2)c(F)c1 | -0.7 | -3.7 | 0.1 | -2.3 | -2.7 | 47.7
Cc1cc(NC(=O)c2ccc3c(c2)OCO3)no1 | 31.8 | · | · | · | · | 13.4
CC(C)(C)C(=O)NC1=NN(c2c(Cl)cc(Cl)cc2Cl)C(=O)C1 | 0.1 | -2.9 | 0.0 | · | 1.7 | -3.1
C[C@@H]1CN([C@H](C)CO)C(=O)c2cc(C#CC3CCCC3)cnc2O[C@@H]1CN(C)C(=O)Nc1ccccc1 | · | 4.9 | -1.1 | -1.6 | · | ·
O=c1[nH]c(/C=C\c2cccc(O)c2)nc(O)c1[N+](=O)[O-] | 11.8 | 8.5 | 0.1 | -4.7 | 2.9 | ·
CS(=O)c1ccccc1O (configuration not stated) | 1.4 | -1.2 | 0.0 | -2.8 | -2.1 | 6.4
COc1ccc(-c2cc(C(=O)Nc3cc(OC)c(OC)c(OC)c3)[nH]n2)c(C)c1 | 2.6 | 1.3 | 0.1 | 3.5 | 1.3 | ·
CC(=O)Nc1ccc(-c2ccccc2)s1 | -6.9 | · | · | -10.1 | · | 1.8
O=S(c1ccccc1O)S(=O)c1ccccc1O (configuration not stated) | 17.1 | 62.4* | -0.2 | 1.6 | 4.4 | 0.7
C/C(=N\NC(=O)c1ccc(Br)cc1)c1ccccc1 | 3.4 | · | · | 46.6* | · | 53.5
O=C(O)CCNc1ccc(NCCC(=O)O)c2c1C(=O)c1ccccc1C2=O | 56.2* | 70.1* | 0.1 | · | -0.5 | -23.7
CCCCN(C(=O)CCC(=O)Nc1cc(C)on1)C(C(=O)NC(C)(C)C)c1ccccc1Cl (configuration not stated) | -6.0 | · | 0.0 | -4.3 | -1.7 | -1.2
SMILES | NSD2 inh | CASP6 VEID inh | Xi reactivation | esBAF inh | Wnt act | MITF TRPM1 HTS
COc1cc(OC)cc(-c2nc3cc(C)ccc3o2)c1 | -0.6 | · | · | 44.9* | 57.2* | 52.1
Cc1ccc2nc(-c3ccc(NC(=S)NC(=O)CC(C)C)cc3)sc2c1 | -3.5 | · | · | 72.6* | 51.8* | ·
COCC(=O)N1CC2(CCN(Cc3ccc(Cl)cc3)CC2)c2c([nH]c3cc(OC)ccc23)[C@H]1CO | · | 3.0 | 0.1 | · | · | ·
C=CCc1ccc(OCC(O)COCC)c(OC)c1 (configuration not stated) | 1.0 | · | · | 40.9* | · | 92.7*
CC1CCCCC12NC(=O)N(CC(=O)NC(=O)Nc1ccc3c(c1)OCCO3)C2=O (configuration not stated) | 2.3 | · | · | 56.7* | 3.0 | 53.2
Cc1ccc(OCCn2ncc3ccccc3c2=O)c(C)c1 | -3.0 | 0.8 | 0.1 | 8.2 | 0.5 | 12.3

Compound activity deposited in PubChem by Broad Institute.
